The text below walks through data of ChEMBL document CHEMBL4725497, “Addition of Fluorine and a Late-Stage Functionalization (LSF) of the Oral SERD AZD9833” (ACS Med Chem Lett, 2020).

Data set [1] can be described thus: Intrinsic clearance in human microsome assessed as rate of metabolism. Conditions: microsomes. Type of data set: ADME. In outline: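 Compound from a DMSO stock was incubated with human liver microsomes. Rate of metabolism is expressed in μL/min/mg.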
Data set [2] deals with T1, Estrogen receptor (Homo sapiens) (UniProt P03372).
T1 sequence (whole entry): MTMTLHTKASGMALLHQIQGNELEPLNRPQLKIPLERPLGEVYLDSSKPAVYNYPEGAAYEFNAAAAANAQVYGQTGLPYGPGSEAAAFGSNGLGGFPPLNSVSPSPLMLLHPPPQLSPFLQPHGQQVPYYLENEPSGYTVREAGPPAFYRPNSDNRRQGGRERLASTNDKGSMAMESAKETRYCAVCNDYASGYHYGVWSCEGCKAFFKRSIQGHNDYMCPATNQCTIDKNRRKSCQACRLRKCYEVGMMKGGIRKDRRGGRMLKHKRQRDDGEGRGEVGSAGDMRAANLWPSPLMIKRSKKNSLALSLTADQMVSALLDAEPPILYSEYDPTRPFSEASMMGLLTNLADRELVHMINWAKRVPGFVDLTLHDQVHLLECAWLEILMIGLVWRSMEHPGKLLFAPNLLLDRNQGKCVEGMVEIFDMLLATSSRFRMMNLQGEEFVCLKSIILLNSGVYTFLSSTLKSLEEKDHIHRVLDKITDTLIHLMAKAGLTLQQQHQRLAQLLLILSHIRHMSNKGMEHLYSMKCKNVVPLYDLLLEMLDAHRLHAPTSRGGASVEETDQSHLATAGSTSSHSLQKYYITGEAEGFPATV
The data set is described as follows: Induction of ERalpha degradation in human MCF7 cells at 0.1 uM incubated for 18 to 22 hrs immuno-fluorescence assay relative to control. Type of data set: cell-based.

The target of data set [3] is T2, Estrogen receptor (Homo sapiens, UniProt P03372).
T2 sequence (P03372 whole entry): T1 sequence (whole entry)
The data set can be described thus: Induction of ERalpha degradation in human MCF7 cells incubated for 18 to 22 hrs by immuno-fluorescence assay. Type of data set: cell-based.

Data set [4] in a line: Intrinsic clearance in rat hepatocytes assessed rate of metabolism per 10^6 cells. In kind it is ADME, cell-based, Hepatocyte. The note with it: read-out: CLH. In outline: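 Compound from a DMSO stock was incubated with isolated rat hepatocytes diluted to 1 × 10^6 cells/mL. Rate of metabolism is expressed in μL/min/10^6 cells.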
Data set [5] can be described thus: Lipophilicity, log D of compound at pH 7.4 by shake-flask method. Type of data set: physicochemical. Conditions: buffer. In a few lines:
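logD at pH 7.4 was measured by the shake-flask method.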

In data set [6] the target is T2, Estrogen receptor. The data set is described as follows: Displacement of fluorescent labelled fluormone ES2 from human recombinant GST tagged ER alpha LBD ( 282 to 595 residues) expressed in baculovirus infected insect cells incubate for 20 mins measured after 1 hr by TR-FRET Lanthascreen assay. In a few lines:
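ER binding was reported as n ≥ 2 determinations, with SEM within 0.3 log units.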

Data set [7] in a line: Fraction unbound in human plasma by equilibrium dialysis method. Type of data set: ADME, cell-free. In a few lines:
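Binding was measured by equilibrium dialysis in 10% human plasma, with compound added from a DMSO stock.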
(Equilibrium dialysis compares concentrations on both sides of a semipermeable membrane.)

Data set [8] has as its target T1, Estrogen receptor (Homo sapiens). The data set is described as follows: Induction of ERalpha degradation in human CAMA-1 cells at 0.1 uM incubated for 18 to 22 hrs Western blot assay relative to fulvestrant. Type of data set: cell-based. In a few lines: (§1)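 Western blot read-out of ERα protein loss in MCF-7 and CAMA-1 breast cancer cells treated with compound at 0.1 μM. Degradation expressed as percentage relative to fulvestrant.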

The target is the same in data set [9]. The data set is described as follows: Induction of ERalpha degradation in human MCF7 cells at 0.1 uM incubated for 18 to 22 hrs Western blot analysis relative to fulvestrant. Type of data set: cell-based. In outline: as §1
Data set [10] in a line: Oral bioavailability in rat at 1 mg/kg. In kind it is ADME, organism-based. Conditions: in vivo. In outline:
(§2)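 Rats were given 0.5 mg/kg IV in 5% DMSO:95% hydroxylpropyl β-cyclodextrin or 10% DMA:90% Captisol, and 1 mg/kg orally as a 0.1% HMPC/tween suspension or a 10% DMSO:90% cyclodextrin solution. Plasma clearance, Vdss and half-life came from the IV arm; AUC came from the oral arm; bioavailability F (%) was also reported.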

Data set [11] can be described thus: Volume of distribution at steady state in rat at 0.5 mg/kg or 1 mg/kg, […]. Type of data set: ADME, organism-based. Conditions: in vivo.
Data set [12] can be described thus: Half-life in rat at 0.5 mg/kg, iv. Type of data set: ADME, organism-based. Conditions: in vivo. In outline: as §2
A short description of data set [13]: Clearance in rat plasma at 0.5 mg/kg, iv and 1 mg/kg, po. In kind it is ADME, organism-based. In outline:
as §2

Data set [14] in a line: AUC in rat at 1 mg/kg, po. In kind it is ADME, organism-based. Further details: dose 1 mg/kg. Conditions: in vivo. In a few lines:
as §2

A short description of data set [15]: Efflux ratio of intrinsic permeability from basolateral to apical side over apical to basolateral side in human Caco2 cells at 7.4:7.4 apical: basolateral pH at 10 uM. The note with it: Caco-2, pH 7.4. In kind it is ADME, cell-based. (Passage across Caco-2 layers is used to estimate intestinal permeability.)

The microsomal CLint is the capacity of the preparation to metabolise the compound, expressed as a volume cleared per time. For orientation: IC50 means the concentration that gives 50% inhibition. For orientation: logD means the decadic logarithm of the distribution of all forms, ionised or not, between an organic phase and buffer at a given pH. Lower therefore signals lower lipophilicity. Broadly, the fraction unbound is free concentration divided by total concentration. A high value points to weak binding. Turning to `C[C@@H]1Cc2c(cc(F)c3[nH]ncc23)[C@@H](c2ccc(NC3CN(CCCF)C3)cn2)N1CC(F)(F)F`, the microsomal CLint in data set [1] was 19 µL/min/mg. The compound also displayed an Activity in data set [2] of 98%. The IC50 against Estrogen receptor [3] was 0.2 nM; at Estrogen receptor [6], 0.501 nM. For the same compound, the hepatocyte CLint in data set [4] came out at 20 µL/min/1e6 cells. The logD in [5] was 3.2. Besides, in data set [7], the fraction unbound was found to be 0.14.

Turning to `C[C@@H]1Cc2c(ccc3[nH]ncc23)[C@@H](c2ccc(NC3CN(CCCF)C3)cn2)N1CC(F)(F)F` [CAMIZESTRANT], the microsomal CLint in data set [1] was found to be 12 µL/min/mg. The Activity in [8] was determined as 98%; in [2] it was 99%; in data set [9] it was 95%. In addition, in data set [5], the logD is 2.9.

As for `FCCCN1CC(Nc2ccc([C@@H]3c4ccc5[nH]ncc5c4C[C@@H](C(F)F)N3CC(F)F)nc2)C1`, the microsomal CLint in [1] was 34 µL/min/mg. Further, the Activity in [2] worked out at 97%. For the same compound, in [4], the hepatocyte CLint is 32 µL/min/1e6 cells. Also, the fraction unbound in data set [7] stood at 0.28.

For the compound `C[C@@H]1Cc2c(c(O)cc3[nH]ncc23)[C@@H](c2ccc(NC3CN(CCCF)C3)cn2)N1CC(F)(F)F`, the microsomal CLint in data set [1] came out at 5 µL/min/mg. The compound further came in with an Activity in data set [2] greater than 80%. In addition, the results for the IC50 at Estrogen receptor [3] and on Estrogen receptor [6] were 126 nM and 39.8 nM, respectively. Besides, in data set [4], the hepatocyte CLint worked out at 11 µL/min/1e6 cells. Also, the logD in data set [5] is 2.3.

As usually defined, the bioavailability is dose-corrected exposure relative to a reference, in per cent. A high value points to much systemic uptake. What is called half-life is how long it takes for the measured level to halve. The term AUC denotes concentration integrated over time. The low end stands for low exposure, the high end for high exposure. As for `C[C@@H]1Cc2c(ccc3[nH]ncc23)[C@@H](c2ccc(NC3CN(CCCF)C3)c(F)n2)N1CC(F)(F)F`, in [10], the bioavailability came out at 34%. The microsomal CLint in [1] amounted to 20 µL/min/mg. The Activity in [2] is 98%. This compound had a Vdss in data set [11] of 7.7 L/kg. The hepatocyte CLint in data set [4] amounted to 36 µL/min/1e6 cells. In addition, the logD in [5] was 3. In addition, in data set [12], the half-life is 1.9 h. Besides, the clearance in [13] was 65 mL/min/kg. Also, the fraction unbound in [7] was determined as 0.16. In data set [14], this compound gave an AUC of 0.22 µM·h.

Take `C[C@@H]1Cc2c(c(F)cc3[nH]ncc23)[C@@H](c2ccc(NC3CN(CCCF)C3)cn2)N1CC(F)(F)F`: the microsomal CLint in [1] was 8 µL/min/mg. The same compound had an Activity in data set [2] of 95%. Moreover, the IC50 on Estrogen receptor [3] was 5.01 nM; at Estrogen receptor [6], 15.8 nM. Moreover, the hepatocyte CLint in data set [4] was 11 µL/min/1e6 cells. In addition, the logD in [5] is 2.7. This compound also returned a fraction unbound in data set [7] of 0.19.

Turning to `C[C@@H]1Cc2c(ccc3[nH]ncc23)[C@@H](c2ncc(NC3CN(CCCF)C3)cc2F)N1CC(F)(F)CF`, the microsomal CLint in data set [1] is 26 µL/min/mg. This compound showed an Activity in data set [2] of 98%. Besides, the hepatocyte CLint in data set [4] was determined as 55 µL/min/1e6 cells.

As usually defined, the efflux ratio is a quotient of directional permeabilities that is used to spot active efflux. For the compound `C[C@@H]1Cc2c(ccc3[nH]nc(F)c23)[C@@H](c2ncc(NC3CN(CCCF)C3)cc2F)N1CC(F)(F)F`, the bioavailability in [10] is 60%. Moreover, the microsomal CLint in [1] stood at 34 µL/min/mg. In data set [15], the efflux ratio at 10 µM worked out at 1.4. The Activity in data set [2] worked out at 99%. The compound also showed a Vdss in data set [11] of 17 L/kg. Further, the hepatocyte CLint in [4] was determined as 10 µL/min/1e6 cells. In data set [12], this compound had a half-life of 9.6 h. The concentration for half-maximal inhibition (IC50) at Estrogen receptor [6] was 1.26 nM. In addition, in data set [13], the clearance was found to be 24 mL/min/kg. Moreover, the fraction unbound in data set [7] was 0.054. In data set [14], this compound came in with an AUC of 0.76 µM·h.

With `C[C@@H]1Cc2c(ccc3[nH]nc(F)c23)[C@@H](c2ccc(NC3CN(CCCF)C3)c(F)n2)N1CC(F)(F)F`, in [1], the microsomal CLint turned out to be 44 µL/min/mg. In [2], this compound gave an Activity of 99%. The values for the IC50 against Estrogen receptor [3] and on Estrogen receptor [6] were 0.0501 nM and 1 nM, respectively. Also, the hepatocyte CLint in data set [4] was 10 µL/min/1e6 cells. The fraction unbound in [7] was determined as 0.068.

Regarding `C[C@@H]1Cc2c(ccc3[nH]ncc23)[C@@H](c2ccc(NC3CN(CCCF)C3)cn2)N1CC(F)F`, in data set [1], the microsomal CLint is 28 µL/min/mg. Further, in data set [2], the Activity was 99%.

`C[C@@H]1Cc2c(ccc3[nH]ncc23)[C@@H](c2ncc(NC3CN(CCCF)C3)cc2F)N1CC(F)(F)F`: the microsomal CLint in [1] came out at 19 µL/min/mg. Also, the results for the Activity in data set [8], in data set [2] and in [9] were 98%, 98% and 96%, respectively. In data set [15], the efflux ratio at 10 µM worked out at 7. Moreover, the IC50 against Estrogen receptor [3] is 0.251 nM; at Estrogen receptor [6], 2 nM. Moreover, in data set [4], the hepatocyte CLint amounted to 24 µL/min/1e6 cells. This compound had a logD in data set [5] of 3. In addition, in data set [7], the free fraction (fraction unbound) was found to be 0.16.

On to `COc1cc2[nH]ncc2c2c1[C@@H](c1ccc(NC3CN(CCCF)C3)cn1)N(CC(F)(F)F)[C@H](C)C2`, for which, in data set [1], the microsomal CLint was 26 µL/min/mg. Also, in data set [2], the Activity was determined as 40%. Moreover, the figures for the IC50 on Estrogen receptor [3] and on Estrogen receptor [6] were 2.51 nM and 501 nM, respectively. In addition, the hepatocyte CLint in data set [4] is 6 µL/min/1e6 cells. For the same compound, in data set [5], the logD was determined as 2.4. This compound had a fraction unbound in [7] of 0.32.
